The record followed here is ChEMBL document CHEMBL4138224, “DNA intercalators based on (1,10-phenanthrolin-2-yl)isoxazolidin-5-yl core with better growth inhibition and selectivity than cisplatin upon head and neck squamous cells carcinoma” (Eur J Med Chem, 2018).

The species named for series [1] is Bos taurus. The experiment in a line: Induction of calf thymus B DNA intercalation assessed as drug binding constant at DNA melting temperature at 31 uM by UV-vis spectrophotometric method. In outline:
(§1)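 ct-DNA (31 μM in base pair) mixed with 31 μM compound, taken as saturating, in PBS. Absorbance at 260 nm monitored while heating 308 to 388 K at 1 K/min with a Peltier unit, giving melting curves. Binding constants estimated from the melting data.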

In series [2] the test system is Bacteria. In words: Induction of bacterial pGEM-T easy DNA intercalation assessed as topoisomerase 1-mediated conversion of relaxed plasmid DNA to negatively supercoiled DNA at 10 nM after 30 mins by agarose-gel electrophoresis method. Put shortly: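 Relaxed pGEM-T Easy plasmid was made by Topo I treatment of supercoiled plasmid. Stopped with SDS/proteinase K (30 min, 50 °C). Run on 1% agarose in TBE, ethidium bromide stain; relaxed-to-supercoiled conversion scored.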

Series [3] deals with WSU-HN13. In words: Cytotoxicity against human HN13 cells assessed as decrease in cell viability after 24 hrs by MTT assay. It counts as functional, cell-based. Conditions: WSU-HN13, 24 h. In outline:
(§2)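 Cells seeded at 1×10^4 per well in complete medium with 10% FBS and antibiotics, 37 °C, 5% CO2. Washed with serum-free medium, then exposed to compounds for 24 h. MTT (5 mg/mL) added for a further 4 h, formazan dissolved in DMSO, absorbance read at 490 nm. Triplicates; IC50 obtained by non-linear regression of dose-response curves.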
On the technique in general: Formazan colour is commonly taken as a measure of viable cells.

Series [4] is filed under the species Bos taurus. In words: Induction of calf thymus B DNA intercalation at 36 uM by CD spectra method. In outline:
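CD titration at 25 °C in quartz cells: fixed ct-DNA (12.6 μM in base pair) with compound added from a 4.26 mM DMSO stock, final 0 to about 35 μM. Each spectrum is an average of 5 runs with 5 min equilibration before each scan, corrected for dilution, cell and solvent.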

For series [5], the system named is 184B5. In words: Cytotoxicity against human 184B5 cells assessed as decrease in cell viability after 24 hrs by MTT assay. Conditions: 184B5, 24 h. It is filed as cell-based. Put shortly:
as §2

The test system of series [6] is HeLa. In words: Cytotoxicity against human HeLa cells assessed as decrease in cell viability after 24 hrs by MTT assay. It is filed as functional, cell-based. Put shortly: as §2
The species entered for series [7] is Bos taurus. In words: Induction of calf thymus B DNA intercalation assessed as DNA melting temperature at 31 uM by UV-vis spectrophotometric method (reference value: 354K). In outline:
as §1

The nature of series [8]: Cytotoxicity against human HN6 cells assessed as decrease in cell viability after 24 hrs by MTT assay. It is filed as functional, cell-based. Conditions: HN-6, 24 h. Put shortly: as §2
Series [9] is described as follows: Potency index, ratio of cisplatin IC50 to test compound IC50 for human HN6 cells. It counts as functional.
The nature of series [10]: Selectivity index, ratio of IC50 for human 184B5 cells to IC50 for human HN6 cells. Conditions: 184B5 cells versus HN6 cells, read-out: Ratio IC50. It counts as toxicity.
The nature of series [11]: Selectivity index, ratio of IC50 for human 184B5 cells to IC50 for human HN13 cells. It is filed as toxicity. The settings on record: 184B5 cells versus HN13 cells, read-out: Ratio IC50.
Series [12] in a line: Selectivity index, ratio of IC50 for human 184B5 cells to IC50 for human HeLa cells. It is filed as toxicity. The settings on record: 184B5 cells versus HeLa cells, read-out: Ratio IC50.
Series [13] concerns WSU-HN13. In words: Potency index, ratio of cisplatin IC50 to test compound IC50 for human HN13 cells. It counts as functional.

SMILES strings stand for the structures. Activity calls are given as the source filed them. The calls are words filed in the database; no cut-off is given here.

As a reminder, the IC50 is the concentration at which inhibition is half-maximal. Regarding `COc1ccccc1CN1O[C@@H](CO)C[C@@H]1c1ccc2ccc3cccnc3c2n1` (relative stereo), in series [1], the K stood at 9.26 ×10³ /M. In addition, the result in [2] and in series [4] was Active. For the same molecule, the IC50 stood at 25.4 µM in series [3], 381 µM in series [5], 40.2 µM in series [6] and 24.8 µM in [8]. For the same molecule, the Tm in series [7] turned out to be 81.9 °C.
`COc1ccccc1CN1O[C@H](CO)C[C@@H]1c1ccc2ccc3cccnc3c2n1` (relative stereo): the K in series [1] came out at 4.53 ×10⁴ /M. Also, the “Ratio IC50” value in series [9] is reported as 3.4; in series [13], 9.2. The outcome in [2] and in [4] was Active. In addition, the IC50 is 4.5 µM in series [3], 324 µM in [5], 13.3 µM in series [6] and 6.3 µM in series [8]. The selectivity ratio in series [10] turned out to be 51.4; in series [11] it was 72; in series [12], 24.3. For the same molecule, the Tm in series [7] was 84.9 °C.
